The labels stand for the following.
B1: tRNA (parent)
chain: GUUCCGUUGGCGUAAUGGUAACGCGUCUCCCUCCUAAGGAGAAGACUGCGGGUUCGAGUCCCGUACGGAACG

Data on 38 variants can be found in the RNAGym collection of RNA variant scans (doi:10.1126/science.aae0568).

Fewer inactive variants are shown than the library holds.

In this data set the parent is B1. The data set is described as follows: yeast fitness relative to wild type (ratio to wild type); higher = fitter; tRNA-Arg(CCU), competitive growth, 37 C, YPD. The essentials: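 Start and end populations of a pooled competition were compared by 100-nucleotide paired-end sequencing of gene amplicons. The Saccharomyces cerevisiae strains carried tRNA-Arg(CCU) gene variants at the native genomic locus, synthesised with a 3% per-site mutation rate at 69 sites, and competed in YPD at 37°C for 24 hours in six parallel replicates. Darwinian fitness relative to wild type was based on the change in genotype frequencies. Genotypes required ≥ 100 starting reads, and estimates < 0.5 were set to 0.5.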
For GUUCCGUUGGCGUAAUGGUAACGCGGCUAGGUCCUAAGGAGAAGACUGCGGGUUCGAGACCCGUACGGAACG, the yeast fitness came out at 0.533. As for GUUCCGUUGGCGUAAUGGUAACGCGGCUCCCUCCUUAGGAGAAGACGGCGGGUUCGAGUCCUGUACGCAACG, the yeast fitness is at most 0.5. For GUUCCGUUGGCGUAAUGGUAACGCGCCUCCCUCCCAAGGAGAAGACUGCCGAUUCGAGUCCCGUACGGAACG, the yeast fitness was at most 0.5.

Take GUUCCGUUGGCGUAAUGGUAACGCGCCUCCCUCCUAAGGAGAAGACUGCGGGCUCGAAUCCCGUACGGAACG: the yeast fitness came to 0.686.

Turning to GUUCCGUUGGCGUAAUGGUAACGCGCCUCCCUCCUAAGGAGAAGACUACGGGUUUGAGUCCCGUACGGAACG, the yeast fitness is 0.561. For the variant GUUCCGUUGGCGUAAUGGUAACGCGGCUCCCUCCUAAGGAGCAGACUGCGGGUUCGAGUCUCGUACGGAACG, the yeast fitness is 0.684. On to GUUCCGUUGGCGUAAUGGUAACGCGCCUCCCUCCUAAGGAGAAGACUGCGGGUUCCCGUCCCGUACGGAACG, for which the yeast fitness was at most 0.5. In the case of GUUCCGUUGGCGUAAUGGUAACGCGCCUCCCUCCUAAGGAGAAGACCGCGGGUUCGAGUCCCGUACGGAACG, the yeast fitness came out at 0.952. As to GUUCCGUUGGCGUAAUGGUAACGCGGCUCCCUCCUUAGGAGAAGACGGCGGGUUCGAGUCCCGUACGGAACG, the yeast fitness worked out at 0.626.

GUUCCGUUGGCGUAAUGGUAACGCGCCCCCCUCCUAAGGAGAAGACUGCGGGUUCGAGUCCCGUACGGAGCG: the yeast fitness amounted to 0.73.

Consider GUUCCGUUGGCGUAAUGGUAACGCGGCUCCCUCCUCAGGAGAAGACUGCGGGUUCGAGUCCCGUAAGGAACG, for which the yeast fitness is at most 0.5. With GUUCCGUUGGCGUAAUGGUAACGCGCCUCCCUCCUAAGGAGAAGACUGCGGAUUCGAGUCCCGUACGGAACG the figure was 0.748; with GUUCCGUUGGCGUAAUGGUAACGCGGCUCCCUCCUAAGGAGAAGACUGCGGGUUCGAGUCCCGUACGGAACG, 0.971; with GUUCCGUUGGCGUAAUGGUAACGCGGCUCCCUCCUAAGGAGAAGACUGCGGGUUCGAGUCCCGUACGGUACG, 0.919. Turning to GUUCCGUUGGCGUAAUGGUAACGCGCCUCCCUCCUAAGGAGAAGACUGCGGGUUCGAGUCCCCUACGGAACG, the yeast fitness was determined as 0.76. Next, GUUCCGUUGGCGUAAUGGUAACGCGGCUCACUCCUAAGGAGAAGACUGCGGGUUCGAGUCCCGUACGCAACG: 0.531; GUUCCGUUGGCGUAAUGGUAACGCGCCUCCCUCCAAAGGAGAAGACAGCGGGUACGAGUCCCGUACGGAACG: at most 0.5. Next, GUUCCGUUGGCGUAAUGGUAACGCGCCUCCCUCCUAAGGAGAAGACUGCCGGUUCGAGUCCCGUACGGAACG: 0.732; GUUCCGUUGGCGUAAUGGUAACGCGCCUCCCUCCUAAGGAGAAGACUGCUGGUUCGAGUCCCGUACGGAACG: 0.733; GUUCCGUUGGCGUAAUGGUAACGCGGUUCCCUCCUAAGGAGAAGACUGCCGGUUCGAGUCCCGUACGGAACG: at most 0.5.

As for GUUCCGUUGGCGUAAUGGUAACGCGGCUCCCUCCUAAGGAGCAGACUGCGGGUUCGAGUCCCGUACGGAACG, the yeast fitness is 1.03.

As to GUUCCGUUGGCGUAAUGGUAACGCGGCUCCCUCCUAAGGAGAAGUCUGCGGGUUCGAGUCCCGUACGGAACG, the yeast fitness was 0.789. Next, GUUCCGUUGGCGUAAUGGUAACGCGCCUCCCUCCUAAGGAAAAGACCGCGGGUUCGAGUCGUGUACGGAACG: at most 0.5; GUUCCGUUGGCGUAAUGGUAACGCGCCCCCCUCCUCAGGAGAAGACUGCGGGUUCGAGUCCCGUACGGAACG: at most 0.5; GUUCCGUUGGCGUAAUGGUAACGCGCCUCCCCCCUAGGGAGAAGACUGGGGGUUCGAGUCCCGUACGGAACG: at most 0.5.

Consider GUUCCGUUGGCGUAAUGGUAACGCGCCUCCCUCCUAAGGAGAAGACUGCGGGAUCGAGUCCCGUACGGAACG, for which the yeast fitness is 0.706. With GUUCCGUUGGCGUAAUGGUAACGCGCCUCCCUCCUAAGGAGAAGACUACGGGUUCGGGUCGCGUACGGAACG the figure was 0.501. Next, GUUCCGUUGGCGUAAUGGUAACGCGGCUCCGUCCUUAGGAAAAGCCUGCGGGUUCGAGUCCCGUACGGAACG: at most 0.5. Next, GUUCCGUUGGCGUAAUGGUAACGCGGCUCCCUCCUAAGGAGAAGUCUGCAGGUUAGAGUCCCGUACGGAACG: at most 0.5; GUUCCGUUGGCGUAAUGGUAACGCGCCUCCCUCCUAAGGAGAAGACUGCAGGUUCGAGACCCGUACCGAACG: at most 0.5; GUUCCGUUGGCGUAAUGGUAACGCGCCUCCCUCCCAAGGAGAAGACUGUGGGUUCGUGUCCCGUACGGAACG: 0.656. Take GUUCCGUUGGCGUAAUGGUAACGCGGCUGCCUCCUAAGGAGAAGACUGCGGGUUCGAGUCCUGUACGGAGCG: the yeast fitness turned out to be 0.61.

In the case of GUUCCGUUGGCGUAAUGGUAACGCGCCUCCCACUUAACGAGAAGACUGCGAGUUCGCGUCCCGUAUGGAACG, the yeast fitness came out at 0.66. Next, GUUCCGUUGGCGUAAUGGUAACGCGGCUCCCUCCUAAGGAGAAGGUUGCGGGGUCGAGUCCCGUAUGGUACG: 0.582; GUUCCGUUGGCGUAAUGGUAACGCGGCUCCGACCUAAGGAGAAGACUGCGGGUUCGAGUCCCGUACGGAACG: 0.691. Take GUUCCGUUGGCGUAAUGGUAACGCGCCGCCCUCUUAAAGAGAAGACUGCGGGUUCGAGUCCCGUACGGAACG: the yeast fitness was at most 0.5. Regarding GUUCCGUUGGCGUAAUGGUAACGCGCCCCCCUCGUAAGGAGAAGACUGCGGGUUCGAGACCCGUUCGGAACG, the yeast fitness is at most 0.5. Take GUUCCGUUGGCGUAAUGGUAACGCGCCUCCCUCCUAAGGAGAAGACUGCGGGUUCAAGUCCCGUACGGAACG: the yeast fitness was 0.895.
